These results are taken from ChEMBL document CHEMBL3870363, “Systematic Study of Effects of Structural Modifications on the Aqueous Solubility of Drug-like Molecules” (ACS Med Chem Lett, 2017).

Broadly, the solubility (thermodynamic) is solubility found after equilibrating the solid with the medium. The Ki is a measure of affinity in units of concentration, obtained from inhibition or displacement.

Data set [1] is described as follows: Aqueous solubility of the compound in Britton-Robinson buffer at pH 6.5 measured after 2 days by saturation shake flask based UV-vis spectroscopy. Format: physicochemical. In short, it runs like this: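 Shake-flask method: saturated solutions formed by stirring 2 days in Britton–Robinson buffer (pH 6.5), then filtered through a 0.2 μm pore syringe filter and quantified by UV–vis. Piroxicam served as a repeated control.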

Data set [2] deals with T1, Macrophage migration inhibitory factor (Homo sapiens, UniProt P14174).
T1 sequence (P14174 whole entry): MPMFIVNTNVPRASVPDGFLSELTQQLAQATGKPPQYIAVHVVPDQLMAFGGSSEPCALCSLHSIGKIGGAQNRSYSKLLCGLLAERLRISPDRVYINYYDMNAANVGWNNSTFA
Description: Inhibition of recombinant human MIF tautomerase activity expressed in Escherichia coli assessed as borate-enol complex formation using 4-hydroxyphenyl pyruvic acid as substrate preincubated for 20 mins followed by substrate addition measured for 175 sec by spectrophotometric analysis.

Data set [3] can be described thus: Equilibrium solubility of the compound in Britton-Robinson buffer stirred for 6 hrs followed by sedimentation for 18 hrs by saturation shake flask based UV-vis spectroscopy. Type of data set: physicochemical.

Values after ≈ are worked out from the molar mass of the structure shown.

In data set [1], `COCCOc1ccc2nc(-c3cn(-c4ccc(O)cc4)nn3)ccc2c1` showed a thermodynamic solubility at 48 h of 3.6 to 4 µg/mL (≈ 9.93 to 11 µM).

As to `O=C(O)CCCOc1ccc2nc(-c3cn(-c4ccc(O)c(F)c4)nn3)ccc2c1`, in data set [1], the solubility (thermodynamic) at 48 h was 19.2 µg/mL (≈ 47 µM). The compound `Oc1ccc(-n2cc(-c3ccc4ccccc4n3)nn2)cc1` showed a thermodynamic solubility at 48 h in data set [1] of 2.2 µg/mL (≈ 7.63 µM).

Turning to `COCCOCCOc1ccc2nc(-c3cn(-c4ccc(O)cc4)nn3)ccc2c1`, the thermodynamic solubility at 48 h in data set [1] stood at 2.4 µg/mL (≈ 5.9 µM). Further, the Ki in data set [2] came to 147 nM. In turn, `OCCOc1ccc2nc(-c3cn(-c4ccc(O)cc4)nn3)ccc2c1` displayed a thermodynamic solubility at 48 h in data set [1] of 2.6 µg/mL (≈ 7.46 µM). For the compound `COCCOc1cccc(Oc2cccc3nc(-c4cn(-c5ccc(O)c(F)c5)nn4)ccc23)c1`, in data set [1], the thermodynamic solubility at 48 h was determined as 6.1 µg/mL (≈ 12.9 µM). Moreover, the Ki in data set [2] came to 24 nM. `Oc1ccc(-n2cc(-c3ccc4cc(OCC5CCCCO5)ccc4n3)nn2)cc1` (stereo not drawn) gave a thermodynamic solubility at 48 h in data set [1] of 3.4 µg/mL (≈ 8.45 µM). For the same compound, the Ki in data set [2] stood at 270 nM. Compound `O=C(O)COCCOc1ccc2nc(-c3cn(-c4ccc(O)c(F)c4)nn3)ccc2c1` registered a solubility (thermodynamic) at 48 h in data set [1] of 867 µg/mL (≈ 2040 µM). The Ki in data set [2] worked out at 37 nM.

Regarding `NCCOc1ccc2nc(-c3cn(-c4ccc(O)cc4)nn3)ccc2c1.O=C(O)C(F)(F)F`, the thermodynamic solubility at 48 h in data set [1] is 3.7 µg/mL. The compound `O=C(O)c1cccc(Oc2cccc3nc(-c4cn(-c5ccc(O)c(F)c5)nn4)ccc23)c1` gave a solubility (thermodynamic) at 48 h in data set [1] of 47.2 µg/mL (≈ 107 µM).

In data set [1], `NCCOCCOc1ccc2nc(-c3cn(-c4ccc(O)cc4)nn3)ccc2c1.O=C(O)C(F)(F)F` displayed a solubility (thermodynamic) at 48 h of 13.9 µg/mL. Still for that read-out and setting: to `O=C(O)COc1ccc2nc(-c3cn(-c4ccc(O)cc4)nn3)ccc2c1` belongs 365 µg/mL (≈ 1010 µM). As for `O=C(O)COc1ccc2nc(-c3cn(-c4ccc(O)c(F)c4)nn3)ccc2c1`, in data set [1], the solubility (thermodynamic) at 48 h worked out at 37 µg/mL (≈ 97.3 µM). In data set [1], `O=C(O)COc1ccc2nc(-c3cn(-c4ccccc4)nn3)ccc2c1` returned a solubility (thermodynamic) at 48 h of 1050 µg/mL (≈ 3020 µM). Moreover, the Ki in data set [2] came out at 1370 nM.

`CN1C(C(=O)Nc2ccccn2)=C(O)c2ccccc2S1(=O)=O` [PIROXICAM] registered a thermodynamic solubility at 48 h in data set [1] of 6.5 µg/mL (≈ 19.6 µM). Further, the solubility (thermodynamic) at 6 h in data set [3] came to 6.36 µg/mL (≈ 19.2 µM). Consider `Oc1ccc(-n2cc(-c3ccc4cc(OCCOCCN5CCOCC5)ccc4n3)nn2)cc1F`, for which, in data set [1], the thermodynamic solubility at 48 h came to 27.2 µg/mL (≈ 56.7 µM). On the same count and under the same terms, the result for `NCCOCCOc1ccc2nc(-c3cn(-c4ccc(O)c(F)c4)nn3)ccc2c1.O=C(O)C(F)(F)F` reads 9.1 µg/mL.
